This note sets out measurements from the M2OR odorant receptor database.

What all share (details): stereoisomer not certain
One assay has as its target T1, UniProt Q8VG27.
T1 sequence (whole entry): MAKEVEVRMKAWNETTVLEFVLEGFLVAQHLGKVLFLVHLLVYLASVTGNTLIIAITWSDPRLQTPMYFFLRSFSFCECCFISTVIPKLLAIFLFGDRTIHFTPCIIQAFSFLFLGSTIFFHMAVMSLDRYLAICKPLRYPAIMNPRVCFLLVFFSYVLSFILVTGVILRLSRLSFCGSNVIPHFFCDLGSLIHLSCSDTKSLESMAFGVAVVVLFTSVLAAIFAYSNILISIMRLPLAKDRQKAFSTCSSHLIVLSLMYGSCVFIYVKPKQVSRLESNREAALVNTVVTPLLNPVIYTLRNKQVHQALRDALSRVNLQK
In a few lines: (§1)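 Assay methods differ from source to source, frequently being transient luciferase assays in mammalian cell lines. For each receptor–molecule pair, the label responsive (active) applies when the original authors judged the measured signal statistically different from baseline, and non-responsive (inactive) applies otherwise.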

The target of another assay is UniProt Q8VG28. In a few lines:
as §1

The target in another assay is T2, UniProt Q8VG49.
T2 sequence (whole entry): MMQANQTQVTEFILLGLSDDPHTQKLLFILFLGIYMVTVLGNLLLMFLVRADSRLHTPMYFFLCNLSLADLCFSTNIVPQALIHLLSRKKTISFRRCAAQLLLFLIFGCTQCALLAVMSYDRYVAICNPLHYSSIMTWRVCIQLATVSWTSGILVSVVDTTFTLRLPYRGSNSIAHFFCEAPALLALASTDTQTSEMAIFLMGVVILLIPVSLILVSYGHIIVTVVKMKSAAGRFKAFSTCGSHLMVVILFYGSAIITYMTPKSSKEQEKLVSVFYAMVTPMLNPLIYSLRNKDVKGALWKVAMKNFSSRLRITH
In a few lines:
as §1

The target in the next assay is T3, UniProt Q8VG53.
T3 sequence (whole entry): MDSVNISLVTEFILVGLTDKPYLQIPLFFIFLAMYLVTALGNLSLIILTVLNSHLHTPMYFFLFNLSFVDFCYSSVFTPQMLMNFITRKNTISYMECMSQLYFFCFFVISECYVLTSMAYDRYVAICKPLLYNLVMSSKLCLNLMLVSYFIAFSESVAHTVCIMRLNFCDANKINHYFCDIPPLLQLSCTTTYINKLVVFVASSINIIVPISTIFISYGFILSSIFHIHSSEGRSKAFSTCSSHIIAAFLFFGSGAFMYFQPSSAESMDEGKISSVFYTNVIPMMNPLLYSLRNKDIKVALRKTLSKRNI
In a few lines: as §1

The next assay concerns the target T4, UniProt Q8VG64.
T4 sequence (whole entry): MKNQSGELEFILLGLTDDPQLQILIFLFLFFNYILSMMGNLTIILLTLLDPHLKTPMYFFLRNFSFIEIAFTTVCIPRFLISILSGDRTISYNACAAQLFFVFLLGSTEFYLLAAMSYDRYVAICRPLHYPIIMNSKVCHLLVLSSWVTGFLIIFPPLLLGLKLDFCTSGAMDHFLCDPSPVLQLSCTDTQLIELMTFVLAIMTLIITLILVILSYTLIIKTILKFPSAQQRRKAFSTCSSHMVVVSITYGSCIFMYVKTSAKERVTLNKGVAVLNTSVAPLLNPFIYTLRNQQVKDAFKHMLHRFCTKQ
In a few lines:
as §1

In a further assay the target is T5, UniProt Q8VG77.
T5 sequence (whole entry): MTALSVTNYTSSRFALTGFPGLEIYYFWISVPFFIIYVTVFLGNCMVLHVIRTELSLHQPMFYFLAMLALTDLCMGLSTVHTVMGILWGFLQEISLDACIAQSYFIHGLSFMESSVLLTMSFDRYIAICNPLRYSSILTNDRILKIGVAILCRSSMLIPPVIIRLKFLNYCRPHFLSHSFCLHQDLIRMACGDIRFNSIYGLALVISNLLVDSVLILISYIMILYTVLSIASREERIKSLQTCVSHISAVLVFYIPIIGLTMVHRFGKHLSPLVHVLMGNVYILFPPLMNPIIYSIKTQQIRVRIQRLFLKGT
In a few lines:
as §1

The target of a further assay is T6, UniProt Q8VG96.
T6 sequence (whole entry): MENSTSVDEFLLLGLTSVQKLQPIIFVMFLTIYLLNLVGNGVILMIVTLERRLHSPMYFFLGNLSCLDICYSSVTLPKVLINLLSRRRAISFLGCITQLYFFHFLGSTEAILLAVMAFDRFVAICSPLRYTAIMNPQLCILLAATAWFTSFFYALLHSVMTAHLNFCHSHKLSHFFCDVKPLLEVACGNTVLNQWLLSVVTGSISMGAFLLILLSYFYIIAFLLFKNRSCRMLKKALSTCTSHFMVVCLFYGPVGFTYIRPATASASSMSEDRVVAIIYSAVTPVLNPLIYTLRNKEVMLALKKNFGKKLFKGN
In a few lines:
as §1

The next assay has as its target T7, UniProt Q8VGB9.
T7 sequence (whole entry): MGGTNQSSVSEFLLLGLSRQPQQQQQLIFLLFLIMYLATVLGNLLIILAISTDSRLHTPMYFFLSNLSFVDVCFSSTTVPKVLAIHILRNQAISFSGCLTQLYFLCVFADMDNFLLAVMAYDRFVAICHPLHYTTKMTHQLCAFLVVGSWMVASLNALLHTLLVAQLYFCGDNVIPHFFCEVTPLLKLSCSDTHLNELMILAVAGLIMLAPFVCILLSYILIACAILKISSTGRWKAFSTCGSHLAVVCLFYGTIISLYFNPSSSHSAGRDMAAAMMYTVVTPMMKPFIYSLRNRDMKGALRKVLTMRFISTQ
In a few lines: as §1

In the next assay the target is T8, UniProt Q8VGC6.
T8 sequence (whole entry): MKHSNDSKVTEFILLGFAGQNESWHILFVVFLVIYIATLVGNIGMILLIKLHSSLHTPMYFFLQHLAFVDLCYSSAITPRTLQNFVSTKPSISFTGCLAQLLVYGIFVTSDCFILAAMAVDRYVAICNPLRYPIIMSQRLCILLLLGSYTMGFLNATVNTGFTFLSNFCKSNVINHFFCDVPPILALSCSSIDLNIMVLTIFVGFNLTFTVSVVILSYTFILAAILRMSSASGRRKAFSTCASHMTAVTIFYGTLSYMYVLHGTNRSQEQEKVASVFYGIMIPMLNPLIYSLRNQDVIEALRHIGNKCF
In a few lines:
as §1

Another assay deals with T9, UniProt Q8VGD7.
T9 sequence (whole entry): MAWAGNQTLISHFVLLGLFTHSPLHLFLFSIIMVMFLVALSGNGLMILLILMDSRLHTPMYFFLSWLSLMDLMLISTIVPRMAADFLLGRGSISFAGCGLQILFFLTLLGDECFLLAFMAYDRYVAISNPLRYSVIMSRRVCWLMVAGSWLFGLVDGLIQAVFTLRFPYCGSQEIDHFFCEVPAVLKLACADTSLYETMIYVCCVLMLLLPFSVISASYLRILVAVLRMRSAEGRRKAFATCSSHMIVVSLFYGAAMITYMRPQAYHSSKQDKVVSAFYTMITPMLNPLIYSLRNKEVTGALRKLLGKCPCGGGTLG
In a few lines: as §1

For the next assay, the target named is T10, UniProt Q8VGH1.
T10 sequence (whole entry): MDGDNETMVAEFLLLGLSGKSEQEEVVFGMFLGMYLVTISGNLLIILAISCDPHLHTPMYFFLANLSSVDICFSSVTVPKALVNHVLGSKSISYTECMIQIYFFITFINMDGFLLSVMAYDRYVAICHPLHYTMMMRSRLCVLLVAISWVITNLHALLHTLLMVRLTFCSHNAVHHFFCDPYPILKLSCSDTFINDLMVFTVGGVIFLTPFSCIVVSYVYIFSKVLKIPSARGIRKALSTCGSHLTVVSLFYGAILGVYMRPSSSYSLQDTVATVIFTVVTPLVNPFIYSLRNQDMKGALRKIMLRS
In a few lines:
as §1

The next assay addresses T11, UniProt Q8VGJ1.
T11 sequence (whole entry): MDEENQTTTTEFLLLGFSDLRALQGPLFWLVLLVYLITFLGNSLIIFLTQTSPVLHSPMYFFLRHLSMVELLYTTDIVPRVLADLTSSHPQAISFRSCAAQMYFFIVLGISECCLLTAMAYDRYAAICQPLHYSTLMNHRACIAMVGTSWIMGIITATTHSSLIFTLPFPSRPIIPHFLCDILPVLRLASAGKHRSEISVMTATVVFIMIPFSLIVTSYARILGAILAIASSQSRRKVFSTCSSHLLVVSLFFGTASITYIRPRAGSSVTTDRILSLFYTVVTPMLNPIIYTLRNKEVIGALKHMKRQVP
In a few lines:
as §1

The target in another assay is T12, UniProt Q8VGJ3.
T12 sequence (whole entry): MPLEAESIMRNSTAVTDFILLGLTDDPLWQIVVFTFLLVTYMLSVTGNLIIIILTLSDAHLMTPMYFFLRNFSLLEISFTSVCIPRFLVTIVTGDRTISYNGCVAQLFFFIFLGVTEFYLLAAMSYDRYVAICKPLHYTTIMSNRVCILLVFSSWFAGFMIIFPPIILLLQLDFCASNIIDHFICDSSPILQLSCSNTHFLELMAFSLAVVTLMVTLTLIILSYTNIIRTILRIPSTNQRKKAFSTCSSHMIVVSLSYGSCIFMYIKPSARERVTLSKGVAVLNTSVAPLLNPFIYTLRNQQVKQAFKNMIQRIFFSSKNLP
In a few lines:
as §1

In the next assay the target is T13, UniProt Q8VGJ5.
T13 sequence (whole entry): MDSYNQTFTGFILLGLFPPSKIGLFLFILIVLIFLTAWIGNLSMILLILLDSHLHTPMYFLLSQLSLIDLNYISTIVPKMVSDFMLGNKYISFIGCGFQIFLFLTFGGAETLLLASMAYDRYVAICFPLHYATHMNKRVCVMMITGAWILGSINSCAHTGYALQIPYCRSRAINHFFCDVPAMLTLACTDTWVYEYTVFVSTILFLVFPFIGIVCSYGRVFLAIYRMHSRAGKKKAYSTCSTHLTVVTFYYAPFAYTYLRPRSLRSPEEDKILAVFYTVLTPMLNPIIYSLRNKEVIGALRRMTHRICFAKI
In a few lines: as §1

The target in a further assay is T14, UniProt Q8VGL0.
T14 sequence (whole entry): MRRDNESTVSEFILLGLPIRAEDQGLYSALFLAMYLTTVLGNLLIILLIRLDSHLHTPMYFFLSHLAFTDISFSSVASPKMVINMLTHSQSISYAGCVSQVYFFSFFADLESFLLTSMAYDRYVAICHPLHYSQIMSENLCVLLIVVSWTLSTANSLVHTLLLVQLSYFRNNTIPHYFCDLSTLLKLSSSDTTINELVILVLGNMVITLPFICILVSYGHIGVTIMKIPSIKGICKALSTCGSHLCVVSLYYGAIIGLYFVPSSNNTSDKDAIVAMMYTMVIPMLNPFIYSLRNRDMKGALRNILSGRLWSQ
In a few lines:
as §1

Another assay deals with T15, UniProt Q8VGL7.
T15 sequence (whole entry): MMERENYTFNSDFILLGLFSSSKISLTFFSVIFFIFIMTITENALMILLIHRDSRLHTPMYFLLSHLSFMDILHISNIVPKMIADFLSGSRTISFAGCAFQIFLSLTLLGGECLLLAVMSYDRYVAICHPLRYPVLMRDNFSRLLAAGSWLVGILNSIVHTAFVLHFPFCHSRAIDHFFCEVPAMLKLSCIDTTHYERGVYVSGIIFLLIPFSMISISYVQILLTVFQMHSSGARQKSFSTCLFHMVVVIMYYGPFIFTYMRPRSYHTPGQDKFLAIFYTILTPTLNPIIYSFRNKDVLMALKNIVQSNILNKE
In a few lines:
as §1

SMILES strings stand for the structures.

UniProt Q8VG28, sequence (Q8VG28 as listed by the source): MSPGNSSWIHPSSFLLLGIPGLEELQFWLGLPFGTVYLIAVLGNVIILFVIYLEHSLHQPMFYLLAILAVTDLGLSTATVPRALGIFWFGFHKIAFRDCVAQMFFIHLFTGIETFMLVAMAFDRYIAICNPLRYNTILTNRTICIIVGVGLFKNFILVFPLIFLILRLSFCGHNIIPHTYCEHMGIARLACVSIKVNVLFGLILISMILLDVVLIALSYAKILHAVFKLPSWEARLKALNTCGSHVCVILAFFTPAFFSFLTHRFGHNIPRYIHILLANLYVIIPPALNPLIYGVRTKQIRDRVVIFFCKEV

With `CCCCC(=O)O`, the “odorant receptor agonist call” value in the assay with UniProt Q8VG27, with UniProt Q8VG28, in the assay with UniProt Q8VG49, with UniProt Q8VG53, with UniProt Q8VG64 and with UniProt Q8VG77 was “inactive” throughout. Also, the “odorant receptor agonist call” value with UniProt Q8VG96, with UniProt Q8VGB9, with UniProt Q8VGC6, with UniProt Q8VGD7, with UniProt Q8VGH1 and with UniProt Q8VGJ1 was “inactive” throughout. The “odorant receptor agonist call” value with UniProt Q8VGJ3, with UniProt Q8VGJ5, with UniProt Q8VGL0 and in the assay with UniProt Q8VGL7 was “inactive” in each case.

Consider `CCCCCCOC(C)=O`, for which the “odorant receptor agonist call” value with UniProt Q8VG27, with UniProt Q8VG49, with UniProt Q8VG53, in the assay with UniProt Q8VG64, with UniProt Q8VG77 and with UniProt Q8VG96 was “inactive” in each case. Moreover, the “odorant receptor agonist call” value with UniProt Q8VGB9, in the assay with UniProt Q8VGC6, with UniProt Q8VGD7, with UniProt Q8VGH1, with UniProt Q8VGJ1 and in the assay with UniProt Q8VGJ3 was “inactive” throughout. In addition, the “odorant receptor agonist call” value with UniProt Q8VGJ5, with UniProt Q8VGL0 and in the assay with UniProt Q8VGL7 was “inactive” in each case.

With `CC(=O)Oc1ccccc1`, the “odorant receptor agonist call” value in the assay with UniProt Q8VG27, with UniProt Q8VG49, with UniProt Q8VG53, with UniProt Q8VG64, in the assay with UniProt Q8VG77 and in the assay with UniProt Q8VGB9 was “inactive” throughout. The “odorant receptor agonist call” value in the assay with UniProt Q8VGD7, in the assay with UniProt Q8VGH1, in the assay with UniProt Q8VGJ1, with UniProt Q8VGJ3, with UniProt Q8VGJ5 and in the assay with UniProt Q8VGL0 was “inactive” in each case. The “odorant receptor agonist call” value in the assay with UniProt Q8VGL7 was “inactive”. For the same compound, the “odorant receptor agonist call” value with UniProt Q8VG96 and with UniProt Q8VGC6 was “active” each time.

In the case of `CCCCC(=O)CC`, the “odorant receptor agonist call” value with UniProt Q8VG27, with UniProt Q8VG49, in the assay with UniProt Q8VG53, with UniProt Q8VG64, with UniProt Q8VG77 and with UniProt Q8VG96 was “inactive” each time. Besides, the “odorant receptor agonist call” value in the assay with UniProt Q8VGB9, with UniProt Q8VGD7, with UniProt Q8VGH1, in the assay with UniProt Q8VGJ1, in the assay with UniProt Q8VGJ3 and in the assay with UniProt Q8VGL0 was “inactive” each time. Further, in the assay with UniProt Q8VGL7, the “odorant receptor agonist call” value is “inactive”. The “odorant receptor agonist call” value with UniProt Q8VGC6 and in the assay with UniProt Q8VGJ5 was “active” each time.
